Experimental data reported in paper PMC10600558 (Molecular Imaging and Radionuclide Therapy, 2023).

Experiments:
[1] = test system: neuroendocrine tumors (NETs); details: NETTER-1 trial; cited from earlier work
[2] = In vitro stability of [^225Ac]Ac-DOTATATE in saline; assay type: physicochemical; details: 37 °C, up to 5 h, n=3, slight decrease in stability after 5 h
[3] = In vivo stability in patients' blood and urine samples; details: RP-HPLC
Summary of the method: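 Samples came from the first 3 patients: blood at 0-10 min and urine up to 3 h post-injection. Blood was precipitated with acetonitrile (1:1) and centrifuged for 5 min at 14,680 rpm, and the supernatant was diluted 1:1 with water. Urine was diluted with water, filtered and analysed immediately. Both went to RP-HPLC, and fractions were gamma-counted (440 keV, [213Bi]) at least 20 h later and plotted by tube number.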

[4] = Excretion from the kidneys after injection; assay type: in vivo; details: 24 h after injection, 9 patients, mean ± SD, relative to injected activity
Summary of the method: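 Patients received 100-120 kBq/kg of the test radioligand as a slow intravenous injection over 5 min, with arginine/lysine kidney protection. The amount excreted in urine was quantified against standard samples prepared at the time of injection. The excretion rate was expressed relative to injected activity and reported as mean ± standard deviation.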

[5] = Toxicity and side effects according to CTCAE v5.0; assay type: in vivo, patients
Summary of the method: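 Patients were treated as inpatients with amino-acid renal protection and ondansetron premedication. Vital signs were recorded every 60 min for 5 h, and complaints were tracked for 24 h. Adverse events were graded by CTCAE v5.0 three months after each cycle. Haematological, renal and liver values before versus after the last cycle were compared by Wilcoxon rank sum test and reported as mean ± standard deviation, with p<0.05 taken as significant.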

[6] = [^68Ga]Ga-DOTATATE uptake of parotid glands; assay type: in vivo, patients; details: [^68Ga]Ga-DOTATATE PET/CT
Summary of the method: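 Parotid SUVmax was read on [68Ga]Ga-DOTATATE PET/CT at baseline and after cycles of treatment. Pre/post values were compared by Wilcoxon rank sum test and reported as mean ± standard deviation, with p<0.05 taken as significant.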

[7] = test system: metastatic neuroendocrine tumors (NETs); test: Response evaluation by [^68Ga]Ga-DOTATATE PET/CT and RECIST 1.1; assay type: in vivo, patients; details: [^68Ga]Ga-DOTATATE PET/CT three months after treatment, n=9 evaluated
Summary of the method: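 Treatment was 100-120 kBq/kg given intravenously over 5 min. Response was read on [68Ga]Ga-DOTATATE PET/contrast-enhanced CT within 4 weeks before and 12-16 weeks after treatment, repeated 12-18 weeks after each cycle until progression or death, and scored by RECIST 1.1 on the ceCT. PFS ran from the first administration and was estimated by Kaplan-Meier. Response comparisons used chi-square, with p<0.05 taken as significant.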

NET = details: recent study of the same group; cited from earlier work
[8] = CTCAE v5.0, 8 patients analysed, n=1 (grade 2, after 3 cycles)

Row | Substance | estimated median progression-free survival (PFS) [1] [months] | RP-HPLC profile of saline incubation samples [2] | time stable in vivo (urine and blood samples) ([3]; first 3 patients, blood 0-10 min, urine up to 3 h after injection) [h] | time remained stable in urine ([3]; patient urine samples up to 3 h after injection) | mean excretion rate from the kidneys [4] [%] | hematotoxicity rate [5, 8] [%] | nephrotoxicity rate [5, 8] [%] | grade 3-4 toxicities ([5]; CTCAE v5.0, mean activity 8.2±0.6 MBq per cycle, 1-3 cycles) | lymphocyte count ([5]; all patients, p<0.05) | acute side effects during the injection ([5]; nausea or vomiting, slow injection over 5 min, 100-120 kBq/kg) | xerostomia ([5]; patient complaints) | mean parotid SUVmax after two cycles ([6]; n=6, baseline 2.98±0.96, p=0.73) | mean parotid SUVmax after the first cycle ([6]; n=9, baseline 2.98±0.96, p=0.93) | progressive disease ([7]; n=1) [%] | partial response (PR) ([7]; n=4) [%] | disease control rate (NET) [%]
1 | [^177Lu]Lu-DOTATATE | 40 |  |  |  |  |  |  |  |  |  |  |  |  |  |  | 
2 | [^225Ac]Ac-DOTATATE |  | single radioactivity peak | ≥ 3 | up to 3 h | 56±9.7 | 12.5 | 12.5 | No grade 3-4 toxicities | transient decrease | did not observe any acute side effects | did not complain of xerostomia | 2.48±0.59 | 2.07±0.93 | 11 | 44.4 | 79.8
